Laboratory results reported in ChEMBL document CHEMBL1135601, “Synthesis and biolocalization of water-soluble sapphyrins” (J Med Chem, 2002).

Experiments:
[1] = Biodistribution after day 1 in mouse tumor; assay type: ADME, organism-based
Summary of the method: (§1)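 Female outbred CD-1 nude mice (18-20 g) bearing subcutaneous human pancreatic adenocarcinoma UB 290896 (2 × 2 mm pieces, right flank; used at tumor diameter 4.5-5.5 mm). Aqueous solution (∼1 mmol L-1) given subcutaneously at 15 µmol kg-1 per day for 3 days. Mice killed 1, 3, 6 or 9 days after the last injection. Five mice per time point, plus 5 noninjected controls.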

[2] = Biodistribution after day 3 in mouse blood; assay type: ADME, organism-based; summary of the method: as §1
[3] = Biodistribution after day 3 in mouse brain; assay type: ADME, organism-based; summary of the method: as §1
[4] = Biodistribution after day 3 in mouse heart; assay type: ADME, organism-based; summary of the method: as §1
[5] = Biodistribution after day 3 in mouse kidney; assay type: ADME, organism-based; summary of the method: as §1
[6] = Biodistribution after day 3 in mouse liver; assay type: ADME, organism-based; summary of the method: as §1
[7] = Biodistribution after day 3 in mouse lung; assay type: ADME, organism-based; summary of the method: as §1
[8] = Biodistribution after day 3 in mouse muscle; assay type: ADME, organism-based, Muscle tissue; summary of the method: as §1
[9] = Biodistribution after day 3 in mouse spleen; assay type: ADME, organism-based; summary of the method: as §1
[10] = Biodistribution after day 3 in mouse tumor; assay type: ADME, organism-based; summary of the method: as §1
[11] = Biodistribution after day 6 in mouse blood; assay type: ADME, organism-based; summary of the method: as §1
[12] = Biodistribution after day 6 in mouse brain; assay type: ADME, organism-based; summary of the method: as §1
[13] = Biodistribution after day 6 in mouse heart; assay type: ADME, organism-based; summary of the method: as §1
[14] = Biodistribution after day 6 in mouse kidney; assay type: ADME, organism-based; summary of the method: as §1
[15] = Biodistribution after day 6 in mouse lung; assay type: ADME, organism-based; summary of the method: as §1
[16] = Biodistribution after day 6 in mouse muscle; assay type: ADME, organism-based, Muscle tissue; summary of the method: as §1
[17] = Biodistribution after day 6 in mouse spleen; assay type: ADME, organism-based; summary of the method: as §1
[18] = Biodistribution after day 6 in mouse tumor; assay type: ADME, organism-based; summary of the method: as §1
[19] = Biodistribution after day 1 in mouse blood; assay type: ADME, organism-based; summary of the method: as §1
[20] = Biodistribution after day 1 in mouse brain; assay type: ADME, organism-based; summary of the method: as §1
[21] = Biodistribution after day 1 in mouse heart; assay type: ADME, organism-based; summary of the method: as §1
[22] = Biodistribution after day 1 in mouse kidney; assay type: ADME, organism-based; summary of the method: as §1
[23] = Biodistribution after day 1 in mouse liver; assay type: ADME, organism-based; summary of the method: as §1
[24] = Biodistribution after day 1 in mouse lung; assay type: ADME, organism-based; summary of the method: as §1
[25] = Biodistribution after day 1 in mouse muscle; assay type: ADME, organism-based, Muscle tissue; summary of the method: as §1
[26] = Biodistribution after day 1 in mouse spleen; assay type: ADME, organism-based; summary of the method: as §1
[27] = Biodistribution after day 6 in mouse liver; assay type: ADME, organism-based; summary of the method: as §1
[28] = Biodistribution after day 9 in mouse tumor; assay type: ADME, organism-based; summary of the method: as §1
[29] = Biodistribution after day 9 in mouse blood; assay type: ADME, organism-based; summary of the method: as §1
[30] = Biodistribution after day 9 in mouse brain; assay type: ADME, organism-based; summary of the method: as §1
[31] = Biodistribution after day 9 in mouse heart; assay type: ADME, organism-based; summary of the method: as §1
[32] = Biodistribution after day 9 in mouse kidney; assay type: ADME, organism-based; summary of the method: as §1
[33] = Biodistribution after day 9 in mouse liver; assay type: ADME, organism-based; summary of the method: as §1
[34] = Biodistribution after day 9 in mouse lung; assay type: ADME, organism-based; summary of the method: as §1
[35] = Biodistribution after day 9 in mouse muscle; assay type: ADME, organism-based, Muscle tissue; summary of the method: as §1
[36] = Biodistribution after day 9 in mouse spleen; assay type: ADME, organism-based; summary of the method: as §1

Structure (SMILES) | concentration at 1 day [1] [ng/g] | concentration at 3 day [2] [ng/g] | concentration at 3 day [3] [ng/g] | concentration at 3 day [4] [ng/g] | concentration at 3 day [5] [ng/g] | concentration at 3 day [6] [ng/g] | concentration at 3 day [7] [ng/g] | concentration at 3 day [8] [ng/g] | concentration at 3 day [9] [ng/g] | concentration at 3 day [10] [ng/g] | concentration at 6 day [11] [ng/g] | concentration at 6 day [12] [ng/g] | concentration at 6 day [13] [ng/g] | concentration at 6 day [14] [ng/g] | concentration at 6 day [15] [ng/g] | concentration at 6 day [16] [ng/g] | concentration at 6 day [17] [ng/g] | concentration at 6 day [18] [ng/g] | concentration at 1 day [19] [ng/g] | concentration at 1 day [20] [ng/g] | further results
CCc1c(CC)c2cc3nc(cc4[nH]c(c(C)c4CC)c4[nH]c(cc5nc(cc1[nH]2)C(CCC(=O)NCCN(CCN)CCN)=C5C)c(CC)c4C)C(C)=C3CCC(=O)NCCN(CCN)CCN | 58000 | 3400 | 400 | 10700 | 5700 | 13000 | 13000 | 36000 | 8000 | 89000 | 1170 | 160 | 5200 | 1700 | 3200 | 22000 | 3900 | 49000 | 950 | 870 | concentration at 1 day [21]: 3100 ng/g; concentration at 1 day [22]: 2800 ng/g; concentration at 1 day [23]: 1030 ng/g; concentration at 1 day [24]: 2500 ng/g; concentration at 1 day [25]: 3600 ng/g; concentration at 1 day [26]: 4100 ng/g; concentration at 6 day [27]: 10000 ng/g
CCc1c(CC)c2cc3nc(cc4[nH]c(c(C)c4CC)c4[nH]c(cc5nc(cc1[nH]2)C(CCC(=O)NC1C(O)OC(CO)C(O)C1O)=C5C)c(CC)c4C)C(C)=C3CCC(=O)NC1C(O)OC(CO)C(O)C1O (centres undefined) | 32000 | 2000 | 770 | 9000 | 1900 | 430 | 8000 | 21000 | 7800 | 66000 | 2200 | 750 | 6400 | 1500 | 6000 | 17000 | 8000 | 330000 | 1440 | 550 | concentration at 9 day [28]: 23000 ng/g; concentration at 9 day [29]: 1500 ng/g; concentration at 9 day [30]: 520 ng/g; concentration at 9 day [31]: 6000 ng/g; concentration at 9 day [32]: 2800 ng/g; concentration at 9 day [33]: 470 ng/g; concentration at 9 day [34]: 8000 ng/g; concentration at 9 day [35]: 11000 ng/g; concentration at 9 day [36]: 9700 ng/g; concentration at 1 day [21]: 5400 ng/g; concentration at 1 day [22]: 1100 ng/g; concentration at 1 day [23]: 290 ng/g; concentration at 1 day [24]: 4900 ng/g; concentration at 1 day [25]: 8000 ng/g; concentration at 1 day [26]: 3600 ng/g; concentration at 6 day [27]: 370 ng/g
C=CC1=C(C)c2cc3nc(cc4[nH]c(cc5[nH]c(cc1n2)c(C)c5CCC(=O)NC1C(O)OC(CO)C(O)C1O)c(CCC(=O)NC1C(O)OC(CO)C(O)C1O)c4C)C(C=C)=C3C (centres undefined) [PORPHYRIN] | 34000 | 900 | 410 | 1450 | 3100 | 800 | 1700 | 4200 | 16000 | 131000 | 980 | 320 | 1700 | 4300 | 1400 | 5100 | 12000 | 260000 | 1090 | 420 | concentration at 9 day [28]: 37000 ng/g; concentration at 9 day [29]: 800 ng/g; concentration at 9 day [30]: 370 ng/g; concentration at 9 day [31]: 2400 ng/g; concentration at 9 day [32]: 510 ng/g; concentration at 9 day [33]: 960 ng/g; concentration at 9 day [34]: 2300 ng/g; concentration at 9 day [35]: 3600 ng/g; concentration at 9 day [36]: 9000 ng/g; concentration at 1 day [21]: 2700 ng/g; concentration at 1 day [22]: 700 ng/g; concentration at 1 day [23]: 1100 ng/g; concentration at 1 day [24]: 2000 ng/g; concentration at 1 day [25]: 3500 ng/g; concentration at 1 day [26]: 22000 ng/g; concentration at 6 day [27]: 1320 ng/g
